Compounds with a hit are over-represented: about 3% of the library has one in this group of screens.
MC4R antagonist: antagonists of human melanocortin 4 receptor (MC4R); inhibition, % at 6.5 µM; MC4R-expressing cells, MTII-stimulated cAMP, LANCE TR-FRET; hit rate 0.48% among 360,000; P32245;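 active = inhibition above its plate's cutoff, the mean of tested wells on that plate plus 3 SD, cut at about 29% in these data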;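 note: 0% = Melanotan II alone and 100% = Melanotan II plus saturating MCL0020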
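Material: human MC4R-expressing U2OS cells. Probe or stimulus: Melanotan II challenge. Dosing: 6.5 µM single dose. Times: 30-min compound, 1-h challenge, 1-h detection, room temperature. Technique: TR-FRET with Eu-cAMP and labeled anti-cAMP, 671 nm. Replication: singlicate.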
B2AR ag: human beta-2 adrenergic receptor agonism by FAP. Am2.2-beta2AR cells, FAP receptor internalization, flow cytometry. P07550. response, % (no concentration beside the values). hit rate 0.43% among 340,000;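 active = response above a set limit, near 3 SD of response in nonfluorescent compounds, cut at about 42% in these data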
Target sequence (P07550 whole entry, looked up): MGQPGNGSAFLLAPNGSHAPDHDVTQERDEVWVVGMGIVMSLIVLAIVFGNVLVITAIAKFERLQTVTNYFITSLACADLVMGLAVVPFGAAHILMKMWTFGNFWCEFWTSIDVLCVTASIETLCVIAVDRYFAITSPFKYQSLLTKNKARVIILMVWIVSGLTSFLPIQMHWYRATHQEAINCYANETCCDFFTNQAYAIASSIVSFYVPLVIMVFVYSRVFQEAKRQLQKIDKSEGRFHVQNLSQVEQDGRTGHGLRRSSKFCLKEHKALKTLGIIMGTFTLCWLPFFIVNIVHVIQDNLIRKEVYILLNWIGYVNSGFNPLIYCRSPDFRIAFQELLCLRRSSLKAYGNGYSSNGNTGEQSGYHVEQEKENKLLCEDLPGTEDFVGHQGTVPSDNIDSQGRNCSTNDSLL
MC4R ag barr: activates human MC4R beta-arrestin recruitment | activation, % at 8.9 µM | AID 540308 | P32245 | hit rate 0.98% among 360,000 | U2OS MC4R beta-arrestin complementation, luminescence; percent of melanotan II response, DMSO zero;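 active = activation above a per-plate cutoff, the mean activation of sample wells on that plate plus 3 SD, cut at about 8% in these data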
ABHD5-PLIN5 inh: inhibitors of human ABHD5-perilipin-5 interaction | Q00G26+Q8WTS1 | Split G. princeps luciferase complementation, luminescence, 4 h | inhibition, % at 4 µM | hit rate 0.78% among 360,000;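 active = inhibition above the mean inhibition across every tested compound plus 3 SD, cut at about 22% in these data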;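 note: 0% = DMSO only wells and the 100% control is not disclosed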
PfGluPho inh: PfG6PD (Plasmodium falciparum) enzyme inhibition; PfGluPho enzyme, NADPH resazurin-diaphorase fluorescence; inhibition, % at 20 µM; hit rate 0.78% among 350,000;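 active = inhibition reaching at least a set limit at 20 µM in the primary screen, cut at about 59% in these data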;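 note: 0% = DMSO wells with substrate and 100% = DMSO wells lacking glucose-6-phosphate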
MC4R barr ag: human MC4R beta-arrestin agonism confirmation. shares compounds with MC4R ag barr. U2OS MC4R beta-arrestin recruitment, luminescence; scaled DMSO 0%, Melanotan II 100%. activation, % at 8.9 µM. hit rate 31% among 2,400;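 active = mean activation across replicates above the hit cutoff set in the earlier primary screen, cut at about 8% in these data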
MOR DOR agonist: activates mu-delta opioid heterodimer, MC4R agonist counter-screen; U2OS PathHunter beta-arrestin, beta-gal luminescence; percent of deltorphin B response, DMSO zero; activation, % at 9.2 µM; hit rate 5.8% among 2,400; AID 602194; shares compounds with MC4R ag barr;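 active = mean activation across replicates exceeds the hit threshold derived in the earlier primary screen, cut at about 18% in these data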;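 note: 100% = deltorphin B at 0.9 µM final and 0% = DMSO alone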
* marks the source's active call; other numbers are inactive results; · = not tested or not shown.

SMILES | MC4R antagonist | B2AR ag | MC4R ag barr | ABHD5-PLIN5 inh | PfGluPho inh | MC4R barr ag | MOR DOR agonist
COc1ccc(C(CCNCc2ccc(OC(C)C)cc2)C(C)C)cc1 (configuration not stated) | 5 | 19 | 15* | -1 | 0 | 8 | 12
O=C(CCN1C(=O)/C(=C/C=C/c2ccccc2)SC1=S)Nc1ccccn1 | 14 | 4 | 34* | 1 | 1 | 22* | 12
CCOC(=O)c1[nH]c2cc(OC)c(OC)cc2c1NC(=O)c1ccc2c(c1)OCO2 | -19 | 4 | 26* | 8 | -6 | 2 | 3
CCNC(=O)NC(=O)COC(=O)CCCc1nc2ccccc2s1 | 15 | -1 | 1 | -2 | 8 | · | ·
Cc1ccc(Cn2ncc3c(N4CCN(Cc5ccc(Cl)cc5)CC4)ncnc32)cc1 | 11 | 5 | -2 | -9 | 23 | · | ·
Clc1ccc(C2=Nn3c(nnc3-c3cc(-c4ccccc4)n[nH]3)SC2)cc1 | -5 | 17 | 41* | -2 | 18 | 23* | 8
COc1cc(NC(=O)c2cc3ccccc3o2)c(OC)cc1Cl | 3 | -4 | 13* | 2 | 3 | 8 | 8
COc1ccc(/C=C/C(=O)NCC(=O)N=Nc2c(O)[nH]c3ccc([N+](=O)[O-])cc23)cc1 | 6 | -10 | -2 | -1 | 1 | · | ·
COCC(C)NC(=O)CSc1nc(-c2ccccc2)c(-c2ccccc2)o1 (configuration not stated) | 10 | -2 | -1 | -2 | 4 | · | ·
O=C(OCc1cc(=O)n2c(n1)sc1ccccc12)c1ccc(O)cc1O | -3 | -10 | 17* | 3 | -15 | 1 | 5
O=C1/C(=C\c2c(NCCOCCO)nc3ccccn3c2=O)SC(=S)N1Cc1ccco1 | -2 | -10 | 10* | 3 | 41 | 5 | 8
COc1ccc(-n2nnnc2C(c2cccs2)N2CCN(C/C=C/c3ccccc3)CC2)cc1 (configuration not stated) | · | · | · | 2 | · | · | ·
COc1ccc(Nc2nc(-c3cccs3)nc3ccccc23)cc1 | 4 | 6 | 1 | 1 | 17 | · | ·
O=C(CNS(=O)(=O)c1ccc(Cl)c(C(F)(F)F)c1)NC1CCCCC1 | 1 | -13 | 2 | -5 | 2 | · | ·
COc1ccc(-c2cnc3c(NC(C)=O)cc(-c4ccsc4)cn23)cc1OC | 5 | · | 11* | 4 | · | 15* | 4
COc1cc(NC(=O)c2ccc(-c3ccc(Br)cc3)o2)ccc1NC(=O)C(C)C | 2 | 17 | 15* | -2 | -7 | 6 | 4
Cc1c(CCOC(=O)c2ccc(Cl)cc2Cl)sc[n+]1CC(=O)c1ccc(Br)cc1 | 8 | 5 | 28* | 9 | 0 | 23* | 23*
COc1cc(C(=O)OCC(=O)Nc2cc(C)on2)ccc1OCc1ccccc1Cl | 16 | -4 | 18* | 3 | -9 | 3 | 2
CCCN(C)C1CN(Cc2cn(Cc3cccc(Cl)c3)nn2)S(=O)(=O)C1 (configuration not stated) | · | · | · | -3 | · | · | ·
O=C1CC(=O)CC(c2ccccc2)C1 | -6 | 2 | -1 | -3 | 2 | · | ·
COc1cc(OC)c(C(=O)OCC(=O)NCC2CCCCC2)cc1OC | 0 | 7 | -2 | 1 | -2 | · | ·
CCCN(CC(=O)Nc1ccccc1C)C(=O)CSc1ccccc1C | -3 | -1 | 0 | 9 | 0 | · | ·
OC(CNCCC1C=Nc2ccccc21)Cn1c2ccc(Cl)cc2c2cc(Cl)ccc21 (configuration not stated) | -4 | 23 | 17* | 20 | 15 | 5 | 31*
CCN(C(=O)CN1CCCCC1C)c1c(N)n(Cc2ccccc2)c(=O)[nH]c1=O (configuration not stated) | -2 | 1 | 0 | 4 | 3 | · | ·
CC(Sc1ccc(Cl)cc1)C(=O)N(C)CC(=O)Nc1ccc(N2CCOCC2)cc1 (configuration not stated) | 6 | -7 | -2 | 6 | -2 | · | ·
SMILES | MC4R antagonist | B2AR ag | MC4R ag barr | ABHD5-PLIN5 inh | PfGluPho inh | MC4R barr ag | MOR DOR agonist
O=C(CNC(=O)C1CCCCC1)NNC(=O)c1ccccc1Br | -5 | 5 | -2 | -7 | 2 | · | ·
O=c1c2cnn(-c3ccc(F)cc3)c2ncn1Cc1ccccc1 | 3 | 3 | 14* | 4 | -12 | 0 | 4
CC(C)(C)c1ccc(/C=N/NC(=O)Cc2c[nH]c3ccccc23)cc1 | -1 | -1 | 10* | -3 | 24 | 5 | 11
Nc1sc(-c2ccccc2)cc1-c1n[nH]c(=S)n1C1CCCCC1 | -16 | -6 | 11* | -4 | 13 | 7 | 8
COc1ccc2c(C)nc(Nc3nc(-c4ccccc4)cc(=O)[nH]3)nc2c1 | -17 | 23 | 26* | -8 | 33 | 8.4* | 3
O=c1[nH]c(CSc2nnc(Nc3ccccc3)s2)nc2ccccc12 | 6 | 14 | 9.7* | 2 | 9 | 2 | 3
O=C(NCc1nc(-c2ccc(C(F)(F)F)cc2)no1)Nc1ccc(OC(F)(F)F)cc1 | 3 | 7 | 11* | 3 | 21 | 5 | 2
CC(C)c1ccc(/C=N/NC(=O)c2nnn(-c3nonc3N)c2CN(C)C2CCCCC2)cc1 | 10 | 3 | 3 | -3 | -2 | · | ·
COc1ccc(CCN2C(=O)C(Oc3ccccc3)C2c2ccc3c(c2)OCO3)cc1 (configuration not stated) | 7 | 5 | 18* | 0 | 17 | 0 | 3
CSc1ccccc1NC(=O)Nc1cccc(Cl)c1Cl | -1 | -4 | 16* | -6 | 13 | 9.2* | 9
COc1ccc(C(=O)Nc2nnc(-c3ccccc3)s2)cc1 | -2 | 19 | 0 | 6 | -10 | · | ·
CCN(CC)S(=O)(=O)c1cccc(N=Nc2c(O)c3ccccc3oc2=O)c1 | -3 | -3 | 0 | 2 | -26 | · | ·
Cc1onc(-c2ccccc2)c1C(=O)Nc1nc(-c2cc(F)ccc2F)cs1 | -6 | -3 | 34* | -1 | 7 | 8 | 6
CN(Cc1ccc2c(c1)CCCN2C)C(=O)[C@H]1O[C@@H](n2ccc(=O)[nH]c2=O)[C@H](O)[C@@H]1O | · | · | · | 6 | · | · | ·
CC(=O)Nc1cccc(Nc2cc(C)nn2C)c1 | · | · | · | -4 | · | · | ·
O=C(Cc1cccs1)NCCSc1c(-c2ccc(Cl)cc2)[nH]c2ccccc12 | 8 | 15 | 3 | -9 | 19 | · | ·
O=C(CN1C(=O)C2CC=CCC2C1=O)Nc1ccc(Br)cc1 (configuration not stated) | 11 | -5 | -2 | -1 | 1 | · | ·
O=C(CNC(=O)c1ccc(Cl)cc1)c1ccc(Br)cc1 | 2 | -7 | 5 | -1 | 9 | · | ·

Screens as filed in PubChem.
